Experimental data taken from PubChem BioAssay.
Records with an inconclusive call do not appear.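 How the source made its calls, unless noted: active means growth inhibition above 25% in both replicates, a cutoff set 3 SD above the mean; inconclusive means above 25% in only one replicate; inactive means the rest.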

Tests used:
[1] = OD615 S. cerevisiae growth inhibition, permissive medium, pilot counter-assay, permissive growth control for S. cerevisiae lifespan shortening project (AID 705); details: OD615, 24 h, at 10 µM, stronger effect = higher value
Outline: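 System: engineered DeaD yeast; Medium: permissive raffinose/galactose medium; Compound dosing: 10 µM single dose, 0.25% DMSO; Incubation: 4 h cell pre-growth, 24 h exposure at 30 °C; Technique: OD at 615 nm; Evaluation: growth inhibition from lowered OD615 after 24 h.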

[2] = Restrictive medium S. cerevisiae growth inhibition, OD615, pilot screen of yeast lifespan reduction project, restrictive growth control (AID 706;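 active means growth inhibition above a set limit, 3 SD over mean compound inhibition, in both replicates, cut at about 43% in these data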;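 further: modified DeaD lifespan yeast strain shifted to restrictive glucose medium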); details: OD615, 48 h, at 10 µM, stronger effect = higher value
Outline: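 Material: modified S. cerevisiae; buffer or medium: CSMM-D glucose medium; doses: one concentration, 10 µM final, 0.25% DMSO; incubation: 48 h compound exposure at 30 °C; detection: optical density at 615 nm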

[3] = viability gain of MRP-1-high H69AR cells under doxorubicin, pilot screen, MRP-1 activator project, CellTiter-Glo, duplicate (AID 807;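 active means viability increase at or above a cutoff of the median across tested compounds plus 3 SD, cut at about 8.5% in these data, passing the limit was not always enough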;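 further: compound pretreatment 18-22 h then 72 h combined with doxorubicin; 0% = doxorubicin alone and 100% = vehicle without doxorubicin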); details: H69AR viability with doxorubicin, CellTiter-Glo luminescence; at 10 µM; stronger effect = higher value
[4] = growth suppression of beta-catenin knockout HCT116, pilot screen, human colon tumor cells (AID 823;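 active means cell viability at or below a set limit in both duplicate runs, the limit being the all-compound median minus 4 SD, cut at about 23% in these data, passing the limit was not always enough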;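 further: 0% = wells killed by 20 µM Hyamine and 100% = untreated DMSO cell wells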); details: CellTiter-Glo, 60 h, at 10 µM, stronger effect = lower value
[5] = growth suppression of PTEN-deleted HCT116, pilot screen, cell-based, HCT116 clonal line, CellTiter-Glo (AID 824;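 active means viability at or below 27.92% in each of two runs, the all-compound median minus 4 SD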;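 further: 0% = 20 µM Hyamine control and 100% = vehicle cell control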); details: 60 h, at 10 µM, stronger effect = lower value
[6] = inhibitors of the yeast RAM network, pilot screen, dse1pr::URA3 reporter, 5-FOA selection (AID 869;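 active means inhibition over a set limit, the all-compound mean plus 3 SD, in both replicate runs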;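 further: 0% = DMSO wells with no growth and 100% = 10 µM 1-NA-PP1 with full growth; RAM network block rescues cells from 5-FOA so hits raise OD615 growth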); details: S. cerevisiae dse1pr::URA3 5-FOA growth, OD615, 2 d; at 10 µM; stronger effect = higher value; strain carries analog-sensitive mutant Cbk1 kinase
[7] = RAM signaling pathway blockade in yeast – S. cerevisiae, Pdr1DBD-CYC8 efflux-inhibited sensitized strain, primary screen (AID 1298;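 active means RAM network inhibition above 8.4% in each of two replicates, 3 SD over the compound average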;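 further: 0% = DMSO untreated cells without growth and 100% = 10 µM 1-NA-PP1 full growth; higher means more yeast growth rescued from 5-FOA killing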); details: S. cerevisiae cbk1-as DSE1-URA3 strain, 5-FOA growth OD615, 2 d; at 50 µM; stronger effect = higher value

O=C(NCc1ccccn1)c1cc2ccccn2n1
inactive: growth inhibition [1] -2.5% | growth inhibition [2] 0.82% | viability increase [3] -0.01% | viability [4] 104% | viability [5] 102% | inhibition [6] 0.245% | RAM network inhibition [7] 3.25%

COc1cccc(-n2nnc3c(=O)n(CC(=O)NCC4CCCO4)cnc32)c1 (stereo not given)
inactive: growth inhibition [1] 2.81% | growth inhibition [2] -2.83% | viability increase [3] 0.22% | viability [4] 101% | viability [5] 93.7% | inhibition [6] -0.415% | RAM network inhibition [7] 5.27%

CCOC(=O)C1CCCN(c2c(NCCCN3CCCC(C)C3)c(=O)c2=O)C1 (stereo not given)
inactive: growth inhibition [1] 3.9% | growth inhibition [2] 3.15% | viability increase [3] -0.04% | viability [4] 99.1% | viability [5] 94.4% | inhibition [6] 2.96% | RAM network inhibition [7] -0.87%

O=c1c2ccccc2nnn1CSc1nnc(-c2ccco2)o1
inactive: growth inhibition [1] -8.6% | growth inhibition [2] 2.08% | viability increase [3] -4.5% | viability [4] 83.3% | viability [5] 86.5% | inhibition [6] 0.57% | RAM network inhibition [7] 0.46%

CC(=O)N(c1ccccc1)C1SC(=O)N(c2ccccc2)C1=O (stereo not given)
inactive: growth inhibition [1] -15.9% | growth inhibition [2] -9.37% | viability increase [3] -0.06% | viability [4] 97.9% | viability [5] 99.7% | inhibition [6] 3.73% | RAM network inhibition [7] 6.65%

O=C(C1CC1)N1CCc2cc(Br)cc(S(=O)(=O)NCc3ccccn3)c21
inactive: growth inhibition [1] -8.05% | growth inhibition [2] -19% | viability increase [3] -1.89% | viability [4] 99.2% | viability [5] 96.9% | inhibition [6] 1.32% | RAM network inhibition [7] 5.17%

Cc1nc2c3ccccc3n(CC#N)c(=O)n2n1
inactive: growth inhibition [1] -11.8% | growth inhibition [2] -5.63% | viability increase [3] -3.78% | viability [4] 99.9% | viability [5] 95.8% | inhibition [6] 2.66% | RAM network inhibition [7] 0.21%

COc1ccc(OC)c(NC(=O)C2CCCNC2=O)c1 (stereo not given)
inactive: growth inhibition [1] -6.08% | growth inhibition [2] -1.6% | viability increase [3] -1.67% | viability [4] 95.1% | viability [5] 94.5% | inhibition [6] 1.33% | RAM network inhibition [7] 1.33%

CCOc1ccc(S(=O)(=O)N(CC(=O)O)c2ccccc2)cc1
inactive: growth inhibition [1] -1.83% | growth inhibition [2] -7.26% | viability increase [3] -2.11% | viability [4] 102% | viability [5] 93.6% | inhibition [6] 1.07% | RAM network inhibition [7] 2.61%

COC(=O)c1ccc(-n2nnnc2SCC(=O)N2CCCCC2)cc1
inactive: growth inhibition [1] -8.57% | growth inhibition [2] -21.9% | viability increase [3] -3% | viability [4] 85.8% | viability [5] 86.1% | inhibition [6] 0.045% | RAM network inhibition [7] 1.64%

COc1ccc(N2C(=O)C(CC(=O)O)S/C2=C\C(C)=O)cc1 (stereo not given)
inactive: growth inhibition [1] -7.45% | growth inhibition [2] -2.82% | viability increase [3] -0.23% | viability [4] 98% | viability [5] 99.4% | inhibition [6] 0.95% | RAM network inhibition [7] 3.43%

CC1=C(C(=O)OCC2CCCO2)C(c2ccccc2)NC(=O)N1 (stereo not given)
inactive: growth inhibition [1] -9.26% | growth inhibition [2] -17.9% | viability increase [3] -0.06% | viability [4] 103% | viability [5] 99.8% | inhibition [6] 1.33% | RAM network inhibition [7] -0.93%

CCOc1ccc2nc(N3CCCC(C(=O)N4CCN(CC)CC4)C3)sc2c1 (stereo not given)
inactive: growth inhibition [1] -4.44% | growth inhibition [2] -8.34% | viability increase [3] 0.55% | viability [4] 102% | viability [5] 96.2% | inhibition [6] 0.775% | RAM network inhibition [7] 2.01%

COc1cc(OC)cc(C(=O)NCCn2ccc3ccccc32)c1
inactive: growth inhibition [1] -5.04% | growth inhibition [2] 0.31% | viability increase [3] -3.92% | viability [4] 92.8% | viability [5] 92.3% | inhibition [6] 1.16% | RAM network inhibition [7] 7.95%

Cc1ccc(-n2c(=O)[nH]cc(C(=O)Nc3ccc4c(c3)OCO4)c2=O)cc1C
inactive: growth inhibition [1] -15.8% | growth inhibition [2] -15% | viability increase [3] 0.27% | viability [4] 107% | viability [5] 94.8% | inhibition [6] 1.78% | RAM network inhibition [7] 3.26%

c1ccc(Cn2c(CSc3nnnn3-c3ccccc3)nc3ccccc32)cc1
inactive: growth inhibition [1] 0.645% | growth inhibition [2] 5.56% | viability increase [3] -2.93% | viability [4] 96.3% | viability [5] 95% | inhibition [6] 1.48% | RAM network inhibition [7] 5.11%

CCN1C(=O)CC(N2CCN(c3ccc(Cl)cc3)CC2)C1=O (stereo not given)
inactive: growth inhibition [1] -18.6% | growth inhibition [2] -7.02% | viability increase [3] 1.46% | viability [4] 98% | viability [5] 94.6% | inhibition [6] 1.04% | RAM network inhibition [7] 4.19%

CCCS(=O)(=O)c1nc(S(=O)(=O)c2ccc(C)cc2)c(NCCN2CCOCC2)s1
inactive: growth inhibition [1] -8.93% | growth inhibition [2] -6.58% | viability increase [3] -0.11% | viability [4] 93.7% | viability [5] 86.7% | inhibition [6] 1.04% | RAM network inhibition [7] 6.38%

CCOC(=O)N1CCN(C(c2ccc(C(C)C)cc2)c2sc3nc(C)nn3c2O)CC1 (stereo not given)
inactive: growth inhibition [1] -1.48% | growth inhibition [2] -10.5% | viability increase [3] 2.48% | viability [4] 102% | viability [5] 91% | inhibition [6] 0.2% | RAM network inhibition [7] 0.93%

CCOC(=O)C(C)n1cnc2sc3c(c2c1=O)CCC3 (stereo not given)
inactive: growth inhibition [1] -8.5% | growth inhibition [2] -7.75% | viability increase [3] -1.76% | viability [4] 95.7% | viability [5] 99.6% | inhibition [6] 0.575% | RAM network inhibition [7] 1.15%

CCOC(=O)CSc1nc(N)nc(C)c1Br
inactive: growth inhibition [1] -0.46% | growth inhibition [2] -3.4% | viability increase [3] -2.62% | viability [4] 103% | viability [5] 104% | inhibition [6] 0.49% | RAM network inhibition [7] 0.51%

O=C(NC1CCCCC1)c1ccc(Br)o1
inactive: growth inhibition [1] -5.84% | growth inhibition [2] -1.68% | viability increase [3] -1.9% | viability [4] 102% | viability [5] 102% | inhibition [6] 0.915% | RAM network inhibition [7] 3.82%

CC(=O)NC(CCS(C)(=O)=O)C(=O)Nc1ccc(Oc2ccccc2)cc1 (stereo not given)
inactive: growth inhibition [1] -7.71% | growth inhibition [2] -16.7% | viability increase [3] -0.67% | viability [4] 101% | viability [5] 93.5% | inhibition [6] 1.69% | RAM network inhibition [7] 5.21%

COc1ccc(Nc2nnc(Cc3ccc(Cl)cc3)c(=O)[nH]2)c(OC)c1
inactive: growth inhibition [1] -11.1% | growth inhibition [2] -13% | viability increase [3] 1.86% | viability [4] 100% | viability [5] 95.7% | inhibition [6] 1.89% | RAM network inhibition [7] 2.35%

CC12C(=O)N(c3ccccn3)C(=O)C1C1C=CC2C1 (stereo not given)
inactive: growth inhibition [1] -13.3% | growth inhibition [2] -4.06% | viability increase [3] -0.78% | viability [4] 96.6% | viability [5] 92% | inhibition [6] 1.26% | RAM network inhibition [7] 1.11%
